Laboratory results as given in the M2OR odorant receptor database.

Assays:
Conditions in all cases: stereoisomer not certain
UniProt Q8VGC6 = target: T1, UniProt Q8VGC6
T1 sequence (whole entry): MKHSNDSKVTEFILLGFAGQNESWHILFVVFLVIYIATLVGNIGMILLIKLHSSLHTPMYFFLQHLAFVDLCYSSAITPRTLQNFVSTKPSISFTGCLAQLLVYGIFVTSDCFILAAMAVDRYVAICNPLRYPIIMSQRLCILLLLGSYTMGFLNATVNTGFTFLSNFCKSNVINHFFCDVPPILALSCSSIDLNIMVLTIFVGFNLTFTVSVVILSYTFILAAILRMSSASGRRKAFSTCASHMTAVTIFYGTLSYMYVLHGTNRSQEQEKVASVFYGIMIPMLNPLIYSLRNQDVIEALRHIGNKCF
Outline: (§1)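 Each entry records the cell line, G-protein, co-transfected protein and tags used. Methods varied with the source, often transient luciferase assays in mammalian cell lines. A receptor–molecule pair is called responsive (active) if the original authors judged its signal statistically different from baseline and non-responsive (inactive) otherwise.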

UniProt Q8VGD7 = target: T2, UniProt Q8VGD7
T2 sequence (whole entry): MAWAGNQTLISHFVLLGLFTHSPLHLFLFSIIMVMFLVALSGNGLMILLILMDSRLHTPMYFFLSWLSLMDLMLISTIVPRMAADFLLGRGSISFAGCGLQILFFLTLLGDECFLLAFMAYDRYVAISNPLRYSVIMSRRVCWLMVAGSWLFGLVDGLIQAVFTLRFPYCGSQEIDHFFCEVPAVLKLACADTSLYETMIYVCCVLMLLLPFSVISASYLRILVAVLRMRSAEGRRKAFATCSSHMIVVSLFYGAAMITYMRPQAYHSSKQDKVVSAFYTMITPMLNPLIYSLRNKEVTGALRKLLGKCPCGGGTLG
Outline: as §1

UniProt Q8VGH1 = target: T3, UniProt Q8VGH1
T3 sequence (whole entry): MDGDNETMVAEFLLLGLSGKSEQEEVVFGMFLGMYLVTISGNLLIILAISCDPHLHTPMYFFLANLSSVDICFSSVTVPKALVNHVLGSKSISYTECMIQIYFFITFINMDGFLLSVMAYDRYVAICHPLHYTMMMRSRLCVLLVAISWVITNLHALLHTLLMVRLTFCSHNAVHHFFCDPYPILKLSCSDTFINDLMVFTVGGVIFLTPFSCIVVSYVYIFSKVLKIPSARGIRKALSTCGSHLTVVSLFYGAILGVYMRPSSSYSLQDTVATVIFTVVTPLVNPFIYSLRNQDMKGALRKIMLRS
Outline: as §1

UniProt Q8VGJ1 = target: T4, UniProt Q8VGJ1
T4 sequence (whole entry): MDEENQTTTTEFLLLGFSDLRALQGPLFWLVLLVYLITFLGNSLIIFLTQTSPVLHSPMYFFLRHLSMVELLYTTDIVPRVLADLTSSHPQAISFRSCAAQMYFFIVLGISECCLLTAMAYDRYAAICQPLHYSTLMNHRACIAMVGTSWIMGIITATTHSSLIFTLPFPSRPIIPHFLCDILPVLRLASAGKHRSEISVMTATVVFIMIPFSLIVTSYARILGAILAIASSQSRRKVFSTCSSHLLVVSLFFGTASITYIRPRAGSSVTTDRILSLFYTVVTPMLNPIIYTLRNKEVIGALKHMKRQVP
Outline: as §1

UniProt Q8VGJ3 = target: T5, UniProt Q8VGJ3
T5 sequence (whole entry): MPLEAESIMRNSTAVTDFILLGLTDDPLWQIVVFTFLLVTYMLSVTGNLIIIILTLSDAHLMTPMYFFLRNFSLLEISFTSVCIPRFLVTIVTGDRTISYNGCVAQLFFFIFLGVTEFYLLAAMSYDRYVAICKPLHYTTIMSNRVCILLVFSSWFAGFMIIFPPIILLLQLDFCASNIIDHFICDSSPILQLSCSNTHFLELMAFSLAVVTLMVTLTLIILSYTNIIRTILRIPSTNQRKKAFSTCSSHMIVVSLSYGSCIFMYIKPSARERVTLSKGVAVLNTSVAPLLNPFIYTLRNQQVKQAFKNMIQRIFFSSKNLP
Outline: as §1

UniProt Q8VGJ5 = target: T6, UniProt Q8VGJ5
T6 sequence (whole entry): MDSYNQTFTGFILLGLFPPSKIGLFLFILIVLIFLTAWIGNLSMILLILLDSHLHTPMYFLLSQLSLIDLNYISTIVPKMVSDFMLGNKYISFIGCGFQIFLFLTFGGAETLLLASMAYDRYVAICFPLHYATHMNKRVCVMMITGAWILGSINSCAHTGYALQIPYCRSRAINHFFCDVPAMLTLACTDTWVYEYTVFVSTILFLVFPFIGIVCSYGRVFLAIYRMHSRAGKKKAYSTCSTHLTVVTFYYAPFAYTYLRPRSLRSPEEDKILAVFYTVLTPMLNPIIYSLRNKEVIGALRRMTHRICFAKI
Outline: as §1

UniProt Q8VGL0 = target: T7, UniProt Q8VGL0
T7 sequence (whole entry): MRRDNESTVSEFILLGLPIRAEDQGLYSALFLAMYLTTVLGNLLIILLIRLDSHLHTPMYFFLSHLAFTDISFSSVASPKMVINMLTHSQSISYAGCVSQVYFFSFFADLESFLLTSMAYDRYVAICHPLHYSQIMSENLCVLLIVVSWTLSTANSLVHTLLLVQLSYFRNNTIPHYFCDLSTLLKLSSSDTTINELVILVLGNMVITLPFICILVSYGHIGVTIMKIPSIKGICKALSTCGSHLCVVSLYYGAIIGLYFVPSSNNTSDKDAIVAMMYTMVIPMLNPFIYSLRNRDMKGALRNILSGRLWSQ
Outline: as §1

UniProt Q8VGL7 = target: T8, UniProt Q8VGL7
T8 sequence (whole entry): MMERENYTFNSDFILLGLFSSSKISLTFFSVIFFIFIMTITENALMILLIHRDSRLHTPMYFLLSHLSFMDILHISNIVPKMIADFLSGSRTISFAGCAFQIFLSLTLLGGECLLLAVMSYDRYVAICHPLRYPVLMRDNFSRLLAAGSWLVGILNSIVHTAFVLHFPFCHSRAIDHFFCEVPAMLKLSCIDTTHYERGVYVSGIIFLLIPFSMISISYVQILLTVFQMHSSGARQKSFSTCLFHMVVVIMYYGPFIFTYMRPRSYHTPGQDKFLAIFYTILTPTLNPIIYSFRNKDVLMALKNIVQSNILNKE
Outline: as §1

UniProt Q8VGM2 = target: T9, UniProt Q8VGM2
T9 sequence (whole entry): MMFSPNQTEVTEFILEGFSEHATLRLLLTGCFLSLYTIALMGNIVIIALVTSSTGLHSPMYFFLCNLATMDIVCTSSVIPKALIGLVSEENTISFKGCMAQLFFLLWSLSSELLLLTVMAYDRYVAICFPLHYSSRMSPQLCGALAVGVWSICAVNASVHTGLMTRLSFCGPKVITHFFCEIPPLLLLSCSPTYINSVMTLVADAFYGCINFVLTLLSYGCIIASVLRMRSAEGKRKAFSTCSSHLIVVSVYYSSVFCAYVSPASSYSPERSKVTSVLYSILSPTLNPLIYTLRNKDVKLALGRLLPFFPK
Outline: as §1

UniProt Q8VGP6 = target: T10, UniProt Q8VGP6
T10 sequence (whole entry): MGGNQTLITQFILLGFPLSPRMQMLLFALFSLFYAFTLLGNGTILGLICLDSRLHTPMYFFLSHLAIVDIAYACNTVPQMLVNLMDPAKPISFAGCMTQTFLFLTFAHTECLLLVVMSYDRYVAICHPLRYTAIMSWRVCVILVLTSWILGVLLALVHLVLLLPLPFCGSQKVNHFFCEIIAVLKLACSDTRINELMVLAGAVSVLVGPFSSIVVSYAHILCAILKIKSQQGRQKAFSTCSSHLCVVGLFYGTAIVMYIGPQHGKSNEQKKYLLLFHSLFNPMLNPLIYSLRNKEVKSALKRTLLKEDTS
Outline: as §1

UniProt Q8VGQ3 = target: T11, UniProt Q8VGQ3
T11 sequence (whole entry): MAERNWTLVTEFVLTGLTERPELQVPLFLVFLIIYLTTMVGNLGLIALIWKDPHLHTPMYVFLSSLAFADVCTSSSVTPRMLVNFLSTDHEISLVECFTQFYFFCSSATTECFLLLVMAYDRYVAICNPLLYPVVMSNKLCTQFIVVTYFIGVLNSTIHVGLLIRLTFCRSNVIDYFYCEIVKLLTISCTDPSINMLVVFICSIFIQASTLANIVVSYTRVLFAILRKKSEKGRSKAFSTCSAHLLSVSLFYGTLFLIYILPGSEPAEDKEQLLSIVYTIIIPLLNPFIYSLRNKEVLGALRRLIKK
Outline: as §1

UniProt Q8VGT4 = target: T12, UniProt Q8VGT4
T12 sequence (whole entry): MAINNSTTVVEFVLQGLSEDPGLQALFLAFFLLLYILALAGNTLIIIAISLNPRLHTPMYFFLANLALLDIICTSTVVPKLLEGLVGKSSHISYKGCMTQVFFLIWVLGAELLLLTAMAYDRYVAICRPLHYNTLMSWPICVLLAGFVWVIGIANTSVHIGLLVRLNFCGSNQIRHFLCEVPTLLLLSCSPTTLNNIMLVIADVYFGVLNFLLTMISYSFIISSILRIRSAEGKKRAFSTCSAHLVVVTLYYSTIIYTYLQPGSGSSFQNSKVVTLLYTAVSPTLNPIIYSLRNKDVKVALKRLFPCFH
Outline: as §1

UniProt Q8VGU3 = target: T13, UniProt Q8VGU3
T13 sequence (whole entry): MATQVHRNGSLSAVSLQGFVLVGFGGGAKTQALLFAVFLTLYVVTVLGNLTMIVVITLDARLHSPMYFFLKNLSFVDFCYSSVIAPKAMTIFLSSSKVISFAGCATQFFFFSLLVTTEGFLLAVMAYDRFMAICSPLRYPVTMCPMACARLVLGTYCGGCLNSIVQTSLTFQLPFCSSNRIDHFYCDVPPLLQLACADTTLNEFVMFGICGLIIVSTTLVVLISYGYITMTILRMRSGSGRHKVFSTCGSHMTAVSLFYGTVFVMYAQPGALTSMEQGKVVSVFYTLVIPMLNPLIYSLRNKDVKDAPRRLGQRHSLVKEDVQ
Outline: as §1

UniProt Q8VGV1 = target: T14, UniProt Q8VGV1
T14 sequence (whole entry): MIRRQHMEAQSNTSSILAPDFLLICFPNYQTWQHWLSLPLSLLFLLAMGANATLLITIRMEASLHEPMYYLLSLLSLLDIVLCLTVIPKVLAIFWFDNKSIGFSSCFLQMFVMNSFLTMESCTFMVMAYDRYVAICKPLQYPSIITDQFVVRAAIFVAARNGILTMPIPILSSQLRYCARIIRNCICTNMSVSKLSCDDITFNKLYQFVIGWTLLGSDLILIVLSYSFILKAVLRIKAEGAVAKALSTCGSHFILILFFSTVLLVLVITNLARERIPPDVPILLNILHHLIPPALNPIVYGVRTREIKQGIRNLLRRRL
Outline: as §1

UniProt Q8VGV7 = target: T15, UniProt Q8VGV7
T15 sequence (whole entry): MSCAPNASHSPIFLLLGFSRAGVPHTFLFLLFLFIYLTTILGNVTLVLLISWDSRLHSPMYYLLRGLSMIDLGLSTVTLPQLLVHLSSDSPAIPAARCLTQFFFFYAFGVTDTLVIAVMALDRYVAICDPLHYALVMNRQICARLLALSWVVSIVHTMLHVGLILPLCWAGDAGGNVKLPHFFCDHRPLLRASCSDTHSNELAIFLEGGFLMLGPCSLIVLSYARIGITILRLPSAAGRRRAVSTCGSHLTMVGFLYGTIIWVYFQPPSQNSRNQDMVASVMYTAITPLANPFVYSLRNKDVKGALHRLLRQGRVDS
Outline: as §1

UniProt Q8VGX3 = target: T16, UniProt Q8VGX3
T16 sequence (whole entry): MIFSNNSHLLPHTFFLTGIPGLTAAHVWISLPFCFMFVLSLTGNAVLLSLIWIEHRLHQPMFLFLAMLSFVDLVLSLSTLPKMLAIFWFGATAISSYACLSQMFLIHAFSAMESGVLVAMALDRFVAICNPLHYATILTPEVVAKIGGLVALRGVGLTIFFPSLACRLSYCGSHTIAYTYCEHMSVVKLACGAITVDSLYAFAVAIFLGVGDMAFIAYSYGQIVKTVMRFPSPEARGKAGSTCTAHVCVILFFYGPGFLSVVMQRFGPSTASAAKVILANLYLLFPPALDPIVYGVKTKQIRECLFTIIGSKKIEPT
Outline: as §1

UniProt Q8VGX5 = target: T17, UniProt Q8VGX5
T17 sequence (whole entry): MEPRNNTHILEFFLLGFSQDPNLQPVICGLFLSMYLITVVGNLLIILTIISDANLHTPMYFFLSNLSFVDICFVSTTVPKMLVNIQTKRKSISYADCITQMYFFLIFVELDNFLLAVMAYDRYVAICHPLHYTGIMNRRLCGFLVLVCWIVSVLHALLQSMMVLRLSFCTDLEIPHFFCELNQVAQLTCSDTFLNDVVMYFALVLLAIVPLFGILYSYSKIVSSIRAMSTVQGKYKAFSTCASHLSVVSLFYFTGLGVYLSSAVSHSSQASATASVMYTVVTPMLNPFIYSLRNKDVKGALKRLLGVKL
Outline: as §1

Measured: odorant receptor agonist call

c1ccccc1
inactive: all assays above
